According to ChEMBL document CHEMBL5230170, “Pyridine based dual binding site aromatase (CYP19A1) inhibitors” (RSC Med Chem, 2023):
Active and inactive are the calls of the source. The calls are words filed in the database; no cut-off is given here.

Tests used:
MCF-10A = experiment: Cytotoxicity against human MCF-10A cells assessed as reduction in cell growth at 1 uM incubated for 48 hrs by BrdU cell proliferation assay; assay type: toxicity, cell-based
Outline: (§1)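 48 h exposure to 1 μM, with DMSO vehicle (≤0.01%) and doxorubicin (1 μM) controls, then BrdU added for 2 h at 37 °C before fixation, DNA denaturation and colorimetric immunoassay of BrdU incorporation. Plating was 8 × 10^3 cells/well for MCF-10A and 5 × 10^3 cells/well for MDA-MB-231. Technical replicates were n = 6 for MDA-MB-231 and n = 5 for MCF-7 and MCF-10A; one-way ANOVA with Tukey's test.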

MCF7 = experiment: Cytotoxicity against human MCF7 cells assessed as reduction in cell growth at 1 uM incubated for 48 hrs by BrdU cell proliferation assay; assay type: functional, cell-based; outline: as §1
MDA-MB-231 = experiment: Cytotoxicity against human MDA-MB-231 cells assessed as reduction in cell growth at 1 uM incubated for 48 hrs by BrdU cell proliferation assay; assay type: functional, cell-based; outline: as §1
Homo sapiens [1] = organism: Homo sapiens; experiment: Selectivity index, ratio of IC50 for inhibition of CYP2D6 in human liver microsomes to IC50 for inhibition of CYP19A1 in human JEG-3 cells; assay type: cell-based
Outline: (§2)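 The CYP isoform IC50 was measured in human liver microsomes with an isoform-specific probe substrate. […] Tritiated water was charcoal-cleared and counted, then normalised to BCA protein, in triplicate. The index is the ratio of the isoform IC50 to the CYP19A1 IC50.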

Homo sapiens [2] = organism: Homo sapiens; experiment: Selectivity index, ratio of IC50 for inhibition of CYP1A2 in human liver microsomes to IC50 for inhibition of CYP19A1 in human JEG-3 cells; assay type: cell-based; outline: as §2

SMILES | Activity (MCF-10A) | Activity (MCF7) | Activity (MDA-MB-231) | Ratio IC50 (Homo sapiens [1]) | Ratio IC50 (Homo sapiens [2])
COc1ccc2cc(C(O)(c3ccc(F)cc3)c3cccnc3)oc2c1 (centres undefined) | Non-Toxic | inactive | inactive |  | 
COc1ccc2cc(C(O)(c3cccnc3)c3ccc(Cl)cc3Cl)oc2c1 (centres undefined) | Non-Toxic | inactive | inactive |  | 
COc1ccc2cc(C(O)(c3ccc(Br)cc3)c3cccnc3)oc2c1 (centres undefined) | Non-Toxic | inactive | inactive |  | 
COc1cccc2c1C(=O)c1c(O)c3c(c(O)c1C2=O)C[C@@](O)(C(=O)CO)C[C@@H]3O[C@H]1C[C@H](N)[C@H](O)[C@H](C)O1 [DOXORUBICIN] | Not Active | inactive | inactive |  | 
CCC#CCOc1ccc2cc(C(O)(c3ccc(Cl)cc3)c3cccnc3)oc2c1 (centres undefined) | Not Active | inactive | inactive |  | 
CC#CCOc1ccc2cc(C(O)(c3ccc(Br)cc3)c3cccnc3)oc2c1 (centres undefined) | Non-Toxic | inactive | inactive | 30100 | 30100
CCC#CCOc1ccc2cc(C(O)(c3ccc(Br)cc3)c3cccnc3)oc2c1 (centres undefined) | Not Active | inactive | inactive |  | 
COc1ccc2cc(C(O)(c3ccc(Cl)cc3)c3cccnc3)oc2c1 (centres undefined) | Non-Toxic | inactive | inactive |  | 
CC#CCOc1ccc2cc(C(O)(c3ccc(Cl)cc3)c3cccnc3)oc2c1 (centres undefined) | Non-Toxic | inactive | inactive |  | 
